Experimental data of several laboratories.
Target: Ephrin type-A receptor 6 (EPHA6, Homo sapiens, UniProt Q9UF33)
Sequence (Q9UF33 23-1036, as in one of the studies): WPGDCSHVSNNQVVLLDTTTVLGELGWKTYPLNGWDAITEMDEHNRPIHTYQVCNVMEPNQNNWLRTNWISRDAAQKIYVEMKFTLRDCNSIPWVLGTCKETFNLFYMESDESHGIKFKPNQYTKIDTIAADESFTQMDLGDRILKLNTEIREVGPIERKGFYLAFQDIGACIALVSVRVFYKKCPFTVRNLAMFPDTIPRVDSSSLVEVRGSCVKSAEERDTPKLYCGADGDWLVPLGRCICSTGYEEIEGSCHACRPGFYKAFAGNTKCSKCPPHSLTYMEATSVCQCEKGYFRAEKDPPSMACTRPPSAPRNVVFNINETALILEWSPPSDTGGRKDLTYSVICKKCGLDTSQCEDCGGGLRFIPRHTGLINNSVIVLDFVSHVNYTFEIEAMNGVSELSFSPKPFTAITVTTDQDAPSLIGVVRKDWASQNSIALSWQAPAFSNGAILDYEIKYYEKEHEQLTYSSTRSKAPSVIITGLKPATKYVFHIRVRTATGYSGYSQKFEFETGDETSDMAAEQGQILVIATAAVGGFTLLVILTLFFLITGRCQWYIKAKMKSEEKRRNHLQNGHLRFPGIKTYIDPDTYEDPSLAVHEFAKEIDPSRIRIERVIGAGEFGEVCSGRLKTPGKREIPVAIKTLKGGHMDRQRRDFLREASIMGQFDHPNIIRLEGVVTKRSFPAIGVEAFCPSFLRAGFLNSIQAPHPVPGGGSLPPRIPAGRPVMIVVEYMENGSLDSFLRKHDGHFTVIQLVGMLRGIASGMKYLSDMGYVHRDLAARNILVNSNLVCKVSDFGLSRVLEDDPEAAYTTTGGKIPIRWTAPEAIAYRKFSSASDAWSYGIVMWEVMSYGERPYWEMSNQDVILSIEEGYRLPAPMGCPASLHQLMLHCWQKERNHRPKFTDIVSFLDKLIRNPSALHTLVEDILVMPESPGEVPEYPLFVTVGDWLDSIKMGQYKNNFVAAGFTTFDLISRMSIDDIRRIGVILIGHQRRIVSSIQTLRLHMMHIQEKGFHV

FC(F)(F)Oc1cccc(-c2cnc3ccc(-c4ccncc4)nn23)c1
remaining binding (cell-free assay; competition with immobilised ligand; 5 µM): 93%

C[C@H]1CCN(c2nccc(-c3cnn4ncccc34)n2)C1
remaining binding (binding; 1 µM): 100%

C=CC(=O)N1CCC(C(=O)NCC(=O)N2CCN(c3nc(-c4cnc(N)nc4C(F)F)nc(N4CCOCC4)n3)CC2)CC1
remaining binding (binding; competition with immobilised ligand; 1 µM): 100%

C[C@@H](c1ccc(-n2cnc3c(N)ncnc32)cc1)N1CCc2nn(C)c(Cc3ccccc3)c2C1=O
remaining binding (binding; competition with immobilised ligand; 0.1 µM): 100%

O=C(Nc1cccnn1)N1CCC(=Cc2cccc(Oc3ccc(C(F)(F)F)cn3)c2)CC1
remaining binding (cell-free assay; competition with immobilised ligand; 1 µM): 78%

COc1ccnn2ncc(-c3ccnc(N(C)C)n3)c12
remaining binding (binding; 1 µM): 67%

Cn1nc(C(=O)NCc2ccc(C(=O)O)cc2)cc1-c1ccc2[nH]ccc2c1
remaining binding (cell-free assay; competition with immobilised ligand; 0.1 µM): 100%

CC1CCCN1c1nccc(-c2cnn3ncccc23)n1 (stereo not drawn)
remaining binding (binding; 1 µM): 94%

Cc1nc(Cc2cccc(C(F)(F)F)c2)sc1-c1ccc(C(N)=O)nc1
remaining binding (cell-free assay; competition with immobilised ligand; 1 µM): 96%

Cc1cnn2ncc(-c3ccnc(N(C)C)n3)c2c1
remaining binding (binding; 1 µM): 100%

O=C(NCCCN1CCOCC1)c1ccc(Nc2nccc(-c3cc4ccccc4s3)n2)cc1
remaining binding (binding; competition with immobilised ligand; 1 µM): 97%

c1cnn2ncc(-c3ccnc(N4CCC45COC5)n3)c2c1
remaining binding (binding; 1 µM): 95%

O=C(c1ccc(Nc2ncc(Cl)c(-c3ccc(Cl)s3)n2)cc1)N1CCC(N2CCCC2)CC1
remaining binding (binding; competition with immobilised ligand; 1 µM): 51%

CNC(=O)[C@@H]1CC[C@@H](n2c(-c3ccc4cnccc4c3)nc3ccc(C(=O)NCc4cccc(C(N)=O)c4)cc32)C1
remaining binding (binding; competition with immobilised ligand; 1 µM): 100%

CN(c1nccc(-c2cnn3ncccc23)n1)C1CC1
remaining binding (binding; 1 µM): 99%

CCCCN(CCCC)C(=O)CN1C[C@H](c2cc(OC)c3c(c2)OCO3)[C@@H](C(=O)O)[C@@H]1CC(C)(C)CCC
remaining binding (cell-free assay; competition with immobilised ligand; 1 µM): 100%

O=C(NCC1CCOCC1)c1n[nH]cc1NC(=O)c1c(F)cccc1F
remaining binding (binding; competition with immobilised ligand; 1 µM): 100%

CO[C@@H](C)c1c(Nc2ccc([C@H](N(C)C(=O)C3CCS(=O)(=O)CC3)C(F)(F)F)cc2)cnc2cc(Cl)nn12
remaining binding (cell-free assay; competition with immobilised ligand; 1 µM): 100%

Cc1cnc(Nc2ccc(C(=O)N3CCC(N4CCCC4)CC3)cc2)nc1-c1cc2ccccc2s1
remaining binding (binding; competition with immobilised ligand; 1 µM): 65%

Nc1ncc2c(n1)-c1c([nH]c3ccc(C#CC4CC4)cc13)CCCC2
remaining binding (binding; competition with immobilised ligand; 1 µM): 100%

CNCc1ccccc1-c1csc([C@@H](C)Nc2nc(C)nc3cc(OC)c(OC)cc23)c1
remaining binding (cell-free assay; competition with immobilised ligand; 1 µM): 96%
